In ChEMBL document CHEMBL4480442, “Phloroglucinols with Immunosuppressive Activities from the Fruits of Eucalyptus globulus” (J Nat Prod, 2019):
Blank lines part the entries; values can stand above or below the molecule they belong to. Active and inactive are the calls of the source. The rule behind the calls is not given here.

Columns and labels:
[1] = Cytotoxicity against BALB/c mouse lymph node cells assessed as reduction in cell viability measured after 48 hrs by CCK8 assay; assay type: cell-based
[2] = […], ratio of CC50 for BALB/c mouse lymph node cells to IC50 for immunosuppressive activity in BALB/c mouse lymph node cells assessed as inhibition of concanavalin A stimulated T-cell proliferation
[3] = Immunosuppressive activity in BALB/c mouse lymph node cells assessed as inhibition of concanavalin A stimulated T-cell proliferation measured after 48 hrs by CCK8 assay; assay type: functional
[4] = Immunosuppressive activity in concanavalin A stimulated BALB/c mouse lymph node cells assessed as induction of apoptosis by measuring viable cells at 20 uM measured after 48 hrs by Annexin-V/propidium iodide staining based flow cytometry (reference value: 99.7%); assay type: functional
[5] = Immunosuppressive activity in concanavalin A stimulated BALB/c mouse lymph node cells assessed as induction of apoptosis by measuring early apoptotic cells at 1 uM measured after 48 hrs by Annexin-V/propidium iodide staining based flow cytometry (reference value: 0.1%); assay type: functional
[6] = target: RAC-alpha serine/threonine-protein kinase (Mus musculus) (UniProt P31750); assay: Inhibition of AKT phosphorylation in concanavalin A stimulated BALB/c mouse lymph node cells at 20 uM measured after 48 hrs by Western blotting analysis
Mus musculus [7] = species: Mus musculus; assay: Immunosuppressive activity in concanavalin A stimulated BALB/c mouse lymph node cells assessed as increase in cytochrome c levels in cytoplasm at 1 to 20 uM measured after 48 hrs by Western blotting analysis; assay type: functional
Procedure, shortened: (§1)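 Mouse […] cells, 2 × 10^6 cells/well, ConA (5 μg/mL) with compound at 1, 10, 20 μM for 48 h; cells washed with PBS, protein extracted and Western blotted; band densities quantified as Bax/Bcl-2 ratio and cytoplasmic/mitochondrial cytochrome c ratio; three independent experiments, means ± SEM.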

[8] = Immunosuppressive activity in concanavalin A stimulated BALB/c mouse lymph node cells assessed as induction of apoptosis by measuring late apoptotic cells at 20 uM measured after 48 hrs by Annexin-V/propidium iodide staining based flow cytometry (reference value: 0.2%); assay type: functional
[9] = Immunosuppressive activity in concanavalin A stimulated BALB/c mouse lymph node cells assessed as induction of apoptosis by measuring necrotic cells at 20 uM measured after 48 hrs by Annexin-V/propidium iodide staining based flow cytometry (reference value: 0%); assay type: functional
Mus musculus [10] = species: Mus musculus; assay: Immunosuppressive activity in concanavalin A stimulated BALB/c mouse lymph node cells assessed as caspase-3 activation at 1 to 20 uM measured after 48 hrs; assay type: functional
[11] = target: RAC-alpha serine/threonine-protein kinase (Mus musculus) (UniProt P31750); assay: Inhibition of AKT phosphorylation in concanavalin A stimulated BALB/c mouse lymph node cells assessed as IL4 level at 10 uM measured after 48 hrs by ELISA (reference value: 142.4 +/- 12.4 pg/ml)
[12] = Immunosuppressive activity in concanavalin A stimulated BALB/c mouse lymph node cells assessed as induction of apoptosis by measuring late apoptotic cells at 10 uM measured after 48 hrs by Annexin-V/propidium iodide staining based flow cytometry (reference value: 0.2%); assay type: functional
Mus musculus [13] = species: Mus musculus; assay: Immunosuppressive activity in concanavalin A stimulated BALB/c mouse lymph node cells assessed as caspase-9 activation at 1 to 20 uM measured after 48 hrs; assay type: functional
Mus musculus [14] = species: Mus musculus; assay: Immunosuppressive activity in BALB/c mouse lymph node cells assessed as inhibition of concanavalin A stimulated T-cell proliferation at 1 to 20 uM measured after 48 hrs by CCK8 assay; assay type: functional
[15] = Immunosuppressive activity in concanavalin A stimulated BALB/c mouse lymph node cells assessed as induction of apoptosis by measuring early apoptotic cells at 10 uM measured after 48 hrs by Annexin-V/propidium iodide staining based flow cytometry (reference value: 0.1%); assay type: functional
[16] = target: RAC-alpha serine/threonine-protein kinase (Mus musculus) (UniProt P31750); assay: Inhibition of AKT phosphorylation in concanavalin A stimulated BALB/c mouse lymph node cells assessed as IFNgamma level at 1 uM measured after 48 hrs by ELISA (reference value: 575.9 +/- 8.2 pg/ml)
[17] = target: RAC-alpha serine/threonine-protein kinase (Mus musculus) (UniProt P31750); assay: Inhibition of AKT phosphorylation in concanavalin A stimulated BALB/c mouse lymph node cells assessed as IFNgamma level at 20 uM measured after 48 hrs by ELISA (reference value: 575.9 +/- 8.2 pg/ml)
[18] = target: RAC-alpha serine/threonine-protein kinase (Mus musculus) (UniProt P31750); assay: Inhibition of AKT phosphorylation in concanavalin A stimulated BALB/c mouse lymph node cells assessed as IL4 level at 20 uM measured after 48 hrs by ELISA (reference value: 142.4 +/- 12.4 pg/ml)
Procedure, shortened: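 ELISA for IL-4 or IFN-γ in culture medium: BALB/c […] cells, 2 × 10^6 cells/well, stimulated with ConA (5 μg/mL) with compound at 1, 10, 20 μM for 48 h; absorbance at 450 nm; means ± SEM of three independent experiments.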

[19] = Immunosuppressive activity in concanavalin A stimulated BALB/c mouse lymph node cells assessed as induction of apoptosis by measuring necrotic cells at 10 uM measured after 48 hrs by Annexin-V/propidium iodide staining based flow cytometry (reference value: 0%); assay type: functional
[20] = Immunosuppressive activity in concanavalin A stimulated BALB/c mouse lymph node cells assessed as induction of apoptosis by measuring late apoptotic cells at 1 uM measured after 48 hrs by Annexin-V/propidium iodide staining based flow cytometry (reference value: 0.2%); assay type: functional
[21] = Immunosuppressive activity in concanavalin A stimulated BALB/c mouse lymph node cells assessed as induction of apoptosis by measuring viable cells at 1 uM measured after 48 hrs by Annexin-V/propidium iodide staining based flow cytometry (reference value: 99.7%); assay type: functional
[22] = target: RAC-alpha serine/threonine-protein kinase (Mus musculus) (UniProt P31750); assay: Inhibition of AKT phosphorylation in concanavalin A stimulated BALB/c mouse lymph node cells assessed as IL4 level at 1 uM measured after 48 hrs by ELISA (reference value: 142.4 +/- 12.4 pg/ml)
[23] = Immunosuppressive activity in concanavalin A stimulated BALB/c mouse lymph node cells assessed as induction of apoptosis by measuring necrotic cells at 1 uM measured after 48 hrs by Annexin-V/propidium iodide staining based flow cytometry (reference value: 0%); assay type: functional
[24] = Immunosuppressive activity in concanavalin A stimulated BALB/c mouse lymph node cells assessed as induction of apoptosis by measuring viable cells at 10 uM measured after 48 hrs by Annexin-V/propidium iodide staining based flow cytometry (reference value: 99.7%); assay type: functional
[25] = Immunosuppressive activity in concanavalin A stimulated BALB/c mouse lymph node cells assessed as induction of apoptosis by measuring early apoptotic cells at 20 uM measured after 48 hrs by Annexin-V/propidium iodide staining based flow cytometry (reference value: 0.1%); assay type: functional
Mus musculus [26] = species: Mus musculus; assay: Immunosuppressive activity in BALB/c mouse lymph node cells assessed as inhibition of concanavalin A stimulated T-cell proliferation by measuring increase in LDH release at 1 to 20 uM; assay type: functional
Mus musculus [27] = species: Mus musculus; assay: Immunosuppressive activity in concanavalin A stimulated BALB/c mouse lymph node cells assessed as increase in ratio of Bax/Bcl2 level at 1 to 20 uM measured after 48 hrs by Western blotting analysis; assay type: functional; procedure, shortened: as §1

RAC-alpha serine/threonine-protein kinase (Mus musculus), sequence (P31750 whole entry): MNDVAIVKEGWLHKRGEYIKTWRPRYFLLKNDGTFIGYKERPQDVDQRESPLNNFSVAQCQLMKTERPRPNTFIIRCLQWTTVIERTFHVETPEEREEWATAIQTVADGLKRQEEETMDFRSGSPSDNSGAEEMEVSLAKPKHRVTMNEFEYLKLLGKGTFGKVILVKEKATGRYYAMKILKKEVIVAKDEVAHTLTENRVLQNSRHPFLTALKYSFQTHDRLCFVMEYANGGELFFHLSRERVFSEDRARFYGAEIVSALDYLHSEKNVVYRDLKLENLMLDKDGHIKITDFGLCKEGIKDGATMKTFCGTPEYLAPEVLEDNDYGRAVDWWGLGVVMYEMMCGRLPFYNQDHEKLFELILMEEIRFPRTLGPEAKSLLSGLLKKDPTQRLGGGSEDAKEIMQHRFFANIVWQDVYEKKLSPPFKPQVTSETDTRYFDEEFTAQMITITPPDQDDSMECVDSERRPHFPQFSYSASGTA

Compound: CC(C)C[C@H](c1c(O)c(C=O)c(O)c(C=O)c1O)C1CC[C@@H](C)C2=C[C@@H](C(C)(C)O)CC[C@@]21C (stereo partly specified)
CC50 at 48 h [1]: 544 µM
Ratio CC50/IC50 [2]: 10.4
IC50 [3]: 52.3 µM

Compound: CC(C)CC(=O)c1c(O)c(C=O)c(O)c(C[C@@]2(C)CCC3C2[C@H]2[C@@H](CC[C@@]3(C)O)C2(C)C)c1O (stereo partly specified)
CC50 at 48 h [1]: 554 µM
Ratio CC50/IC50 [2]: 30.5
IC50 [3]: 18.2 µM

Compound: CC(C)C[C@@H](c1c(O)c(C=O)c(O)c(C=O)c1O)C1CC[C@@H](C)C2=C[C@@H](C(C)(C)O)CC[C@@]21C (stereo partly specified)
CC50 at 48 h [1]: 602 µM
Ratio CC50/IC50 [2]: 14.2
IC50 [3]: 42.4 µM

Compound: CC(C)C[C@@H](c1c(O)c(C=O)c(O)c(C=O)c1O)[C@@]1(C)C=C2C(C)CC[C@H](C(C)(C)O)C2CC1 (stereo partly specified)
CC50 at 48 h [1]: 596 µM
Ratio CC50/IC50 [2]: 14.5
IC50 [3]: 41.2 µM

Compound: COc1c(C)c(O)c(C)c(O)c1C(=O)CC(C)C
CC50 at 48 h [1]: 670 µM
Ratio CC50/IC50 [2]: 5
IC50 [3]: 133 µM

inhibition [6]: Active
Activity [11]: 99.7 pg/mL
Activity [16]: 347 pg/mL
Activity [17]: 52.5 pg/mL
Activity [18]: 68.9 pg/mL
Activity [22]: 118 pg/mL
Compound: CC(C)C[C@H]1c2c(O)c(C=O)c(O)c(C=O)c2O[C@]2(C)C=C[C@@](O)(C(C)C)CC12 (stereo partly specified)
Activity [4]: 4.2%
Activity [5]: 25.1%
Activity (Mus musculus [7]): Active
Activity [8]: 31.7%
Activity [9]: 1%
Activity (Mus musculus [10]): Active
Activity [12]: 19.3%
Activity (Mus musculus [13]): Active
Activity (Mus musculus [14]): Active
Activity [15]: 42.7%
CC50 at 48 h [1]: 664 µM
Activity [19]: 5.7%
Activity [20]: 18.3%
Activity [21]: 47.5%
Ratio CC50/IC50 [2]: 56.3
Activity [23]: 9.1%
Activity [24]: 32.3%
Activity [25]: 63.1%
IC50 [3]: 11.8 µM
Activity (Mus musculus [26]): Active
Activity (Mus musculus [27]): Active

Compound: CC(C)C[C@@H](c1c(O)c(C=O)c(O)c(C=O)c1O)[C@@]1(C)CC[C@@H]2[C@@H]1[C@H]1[C@@H](CC[C@@]2(C)O)C1(C)C [MACROCARPAL A]
CC50 at 48 h [1]: 597 µM
Ratio CC50/IC50 [2]: 29.2
IC50 [3]: 20.4 µM

Compound: CC(C)C[C@@H]1c2c(O)c(C=O)c(O)c(C=O)c2O[C@]2(C)C=C[C@@](O)(C(C)C)CC12 (stereo partly specified)
CC50 at 48 h [1]: 656 µM
Ratio CC50/IC50 [2]: 64.2
IC50 [3]: 10.2 µM

Compound: C=C1CC[C@@H]2[C@H](C3C1CC[C@]3(C)C(CC(C)C)c1c(O)c(C=O)c(O)c(C=O)c1O)C2(C)C (stereo partly specified)
CC50 at 48 h [1]: 541 µM
Ratio CC50/IC50 [2]: 8.3
IC50 [3]: 69.6 µM
